# Measurements from ChEMBL document CHEMBL1159125, “Novel 3-aminopyrazole inhibitors of MK-2 discovered by scaffold hopping strategy” (Bioorg Med Chem Lett, 2010).
# Calls of active or inactive are those of the source. The rule behind the calls is not given here.
# Assays:
# [1] = Permeability from apical to basolateral side in human Caco-2 cells; format: ADME, cell-based
# Mus musculus [2] = assay: Antiinflammatory activity in po dosed OF1 mouse assessed as inhibition of LPS-induced TNFalpha release administered 6 hr prior to LPS challenge measured by ELISA; format: functional; set-up: scale not given: the % may be the effect or the level left
# [3] = Drug level in po dosed OF1 mouse blood after 6 hr; format: ADME, organism-based, OF; conditions: read-out: Drug uptake
# [4] = Drug level in OF1 mouse blood at 30 mg/kg, po after 1 hr; format: ADME, organism-based, OF; set-up: dose 30 mg/kg, route oral; conditions: read-out: Drug uptake
# Method in brief: (§1)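 Female OF1 mice, 8 weeks old, dosed orally, then LPS (20 mg/kg) injected 1 h later. Blood taken 1 h after LPS, and compound blood levels quantified by LC–MS/MS.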
# [5] = Drug level in po dosed OF1 mouse blood after 4 hr; format: ADME, organism-based, OF; conditions: read-out: Drug uptake
# [6] = Drug level in OF1 mouse blood at 100 mg/kg, po after 1 hr; format: ADME, organism-based, OF; set-up: dose 100 mg/kg, route oral; conditions: read-out: Drug uptake; method in brief: as §1
# [7] = target: Mitogen-activated protein kinase 14 (Homo sapiens, UniProt Q16539); assay: Inhibition of p38alpha
# Mus musculus [8] = assay: Antiinflammatory activity in po dosed OF1 mouse assessed as inhibition of LPS-induced TNFalpha release administered 4 hr prior to LPS challenge measured by ELISA; format: functional; set-up: scale not given: the % may be the effect or the level left
# [9] = Drug level in po dosed OF1 mouse blood after 1 hr; format: ADME, organism-based, OF; conditions: read-out: Drug uptake; method in brief: as §1
# [10] = Aqueous solubility at pH 1 to 6.8; format: physicochemical; conditions: aqueous medium
# THP-1 = assay: Cytotoxicity against human THP1 cells; format: cell-based
# [11] = target: Mitogen-activated protein kinase 8 (Homo sapiens, UniProt P45983); assay: Inhibition of JNK1
# Mus musculus [12] = assay: Antiinflammatory activity in po dosed OF1 mouse assessed as inhibition of LPS-induced TNFalpha release administered 1 hr prior to LPS challenge measured by ELISA; format: functional
# Method in brief: (§2)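 Female OF1 mice, 8 weeks old, given compound orally; LPS (20 mg/kg) injected 1 h later. Blood withdrawn 1 h after LPS. Plasma mouse TNFα measured by ELISA; inhibition reported as percent.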
# [13] = target: Cyclin-dependent kinase 2 (Homo sapiens, UniProt P24941); assay: Inhibition of CDK2
# Mus musculus [14] = assay: Antiinflammatory activity in OF1 mouse assessed as inhibition of LPS-induced TNFalpha release at 100 mg/kg, po administered 1 hr prior to LPS challenge; format: functional; method in brief: as §2
# Mus musculus [15] = assay: Antiinflammatory activity in OF1 mouse assessed as inhibition of LPS-induced TNFalpha release at 30 mg/kg, po administered 1 hr prior to LPS challenge measured by ELISA; format: functional, organism-based; set-up: dose 30 mg/kg; method in brief: as §2
# [16] = target: Mitogen-activated protein kinase 9 (Homo sapiens, UniProt P45984); assay: Inhibition of JNK2
# Sequence of Mitogen-activated protein kinase 9 (P45984 whole entry): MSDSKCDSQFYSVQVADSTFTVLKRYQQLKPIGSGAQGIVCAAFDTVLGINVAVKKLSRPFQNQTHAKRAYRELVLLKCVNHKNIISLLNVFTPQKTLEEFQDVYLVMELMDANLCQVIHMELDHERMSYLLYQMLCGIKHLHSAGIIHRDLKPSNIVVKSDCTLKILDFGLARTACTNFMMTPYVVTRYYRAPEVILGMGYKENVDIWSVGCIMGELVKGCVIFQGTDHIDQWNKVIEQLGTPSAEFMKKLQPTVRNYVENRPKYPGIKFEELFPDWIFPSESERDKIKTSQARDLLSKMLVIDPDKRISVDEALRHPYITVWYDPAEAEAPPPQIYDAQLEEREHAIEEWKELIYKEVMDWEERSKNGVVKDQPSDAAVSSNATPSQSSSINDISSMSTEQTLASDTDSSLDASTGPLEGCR
# Sequence of Mitogen-activated protein kinase 8 (P45983 whole entry): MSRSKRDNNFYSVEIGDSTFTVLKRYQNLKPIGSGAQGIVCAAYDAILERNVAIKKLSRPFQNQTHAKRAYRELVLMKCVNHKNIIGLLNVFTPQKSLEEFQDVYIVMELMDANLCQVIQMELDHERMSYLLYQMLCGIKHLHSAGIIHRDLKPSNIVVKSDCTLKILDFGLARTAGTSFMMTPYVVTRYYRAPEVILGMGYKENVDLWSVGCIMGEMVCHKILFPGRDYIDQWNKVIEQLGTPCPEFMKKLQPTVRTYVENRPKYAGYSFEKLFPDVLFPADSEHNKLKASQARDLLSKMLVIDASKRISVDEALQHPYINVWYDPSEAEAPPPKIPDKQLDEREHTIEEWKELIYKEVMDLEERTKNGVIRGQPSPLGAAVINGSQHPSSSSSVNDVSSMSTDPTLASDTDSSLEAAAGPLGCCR
# Sequence of Mitogen-activated protein kinase 14 (Q16539 whole entry): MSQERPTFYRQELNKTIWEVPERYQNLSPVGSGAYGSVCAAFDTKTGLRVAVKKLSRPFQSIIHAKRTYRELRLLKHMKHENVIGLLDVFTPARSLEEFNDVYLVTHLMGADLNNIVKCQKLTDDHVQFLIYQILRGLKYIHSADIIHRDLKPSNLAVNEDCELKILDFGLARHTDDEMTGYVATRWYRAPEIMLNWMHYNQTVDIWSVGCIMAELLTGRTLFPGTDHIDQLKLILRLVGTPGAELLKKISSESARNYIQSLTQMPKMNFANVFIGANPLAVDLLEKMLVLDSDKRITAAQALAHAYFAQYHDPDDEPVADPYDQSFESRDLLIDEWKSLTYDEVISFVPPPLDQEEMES
Papp A→B [1] [×10⁻⁶ cm/s],concentration at 6 h [3] [µM],concentration at 1 h [4] [µM],concentration at 4 h [5] [µM],concentration at 1 h [6] [µM],IC50 [7] [µM],concentration at 1 h [9] [µM],solubility [10] [µg/mL],IC50 [11] [µM],IC50 [13] [µM],IC50 [16] [µM],Compound,Activity (Mus musculus [2]) [%],Activity (Mus musculus [8]) [%],IC50 (THP-1) [µM],inhibition (INH) (Mus musculus [12]) [%],inhibition in vivo at 100 mg/kg (Mus musculus [14]) [%],Activity (Mus musculus [15])
48.3,,,,,,,,,,,COc1ccc(-n2cc(-c3ccc4c(c3)C(=O)NCC4)c(N)n2)cc1,,,,,,
,25.8,1.7,6.8,17.4,> 10,14.1,< 2,> 10,> 10,> 10,Nc1nn(-c2cccc(-c3ccc4cc[nH]c4c3)c2)cc1-c1ccc2c(c1)CCNC2=O,67,23,> 20,66,68,inactive
